Measured values taken from publication PMC7266109 (Drug Design, Development and Therapy, 2020).
Like-named read-outs stand apart in the source and are kept apart here.

Type: in vitro ADME, rat
Method in brief: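 Spiked rat plasma held under storage and analysis conditions, then quantified by UPLC-MS/MS. Work-up: IS (working solution 100 ng/mL) added, protein precipitation with acetonitrile (3 volumes), vortex 1 min, centrifugation 13,000 g for 10 min at 4°C, supernatant injected. Separation: BEH C18 column at 40°C, acetonitrile/0.1% formic acid gradient at 0.40 mL/min, 3.0 min run.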

Measured: Stability in rat plasma samples

CCc1nc(C(N)=O)c(Nc2ccc(N3CCC(N4CCN(C)CC4)CC3)c(OC)c2)nc1NC1CCOCC1 [Gilteritinib]
stable: at room temperature for at least 24 h | at −20°C for at least 31 days | in the auto-sampler (10°C) for at least four hours | three complete freeze (−20°C)/thaw (RT) cycles
